According to ChEMBL document CHEMBL1123853, “A novel class of cardiotonics. Synthesis and pharmacological properties of [4-(substituted-amino)phenyl]pyridazinones and related derivatives” (1987):

How the values were obtained:
Canis familiaris [1] = experiment: Inotropic activity determined by evaluating the % change in Diastolic Blood Pressure (DBP) at a dose of 300 ug/kg administered intravenously […]; type: functional, Canis lupus familiaris
Outline: (§1)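 Mongrel dogs of either sex, 7–15 kg, anesthetized with sodium pentobarbital (30 mg/kg iv), open-chest, intubated and ventilated on room air. Compounds given intravenously. A femoral artery catheter with pressure transducer recorded SBP and DBP. dP/dtmax, right ventricular contractile force, cardiac output and heart rate were also recorded, as % change at each iv dose.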

Canis familiaris [2] = experiment: Inotropic activity determined by evaluating the % change in Heart Rate (HR) at a dose of 300 ug/kg administered intravenously […]; type: functional, Canis lupus familiaris, Muscle tissue; outline: as §1
Canis familiaris [3] = experiment: Inotropic activity determined by evaluating the maximum rate of rise in left ventricular pressure at a dose of 300 ug/kg administered intravenously […]; type: functional, Canis lupus familiaris, Muscle tissue; outline: as §1
Canis familiaris [4] = experiment: 0 Inotropic activity determined by evaluating the % change in Systolic Blood Pressure (SBP) at a dose of 1000 ug/kg administered intravenously […]; type: functional, Canis lupus familiaris; outline: as §1
Canis familiaris [5] = experiment: Inotropic activity determined by evaluating the maximum rate of rise in left ventricular pressure at a dose of 1000 ug/kg administered intravenously […]; type: functional, Canis lupus familiaris, Muscle tissue; outline: as §1
Canis familiaris [6] = experiment: Inotropic activity determined by evaluating the % change in Diastolic Blood Pressure (DBP) at a dose of 1000 ug/kg administered intravenously […]; type: functional, Canis lupus familiaris; outline: as §1
Canis familiaris [7] = experiment: Inotropic activity determined by evaluating the % change in Cardiac out put (CO)at a dose of 300 ug/kg administered intravenously […]; type: functional, Canis lupus familiaris; outline: as §1
Canis familiaris [8] = experiment: Inotropic activity determined by evaluating the % change in Heart Rate (HR) at a dose of 1000 ug/kg administered intravenously […]; type: functional, Canis lupus familiaris; outline: as §1
Canis familiaris [9] = experiment: Inotropic activity determined by evaluating the % change in contractile force (CF) of right ventricle at a dose of 300 ug/kg administered intravenously […]; type: functional, Canis lupus familiaris, Heart right ventricle; outline: as §1
Canis familiaris [10] = experiment: Inotropic activity determined by evaluating the % change in Cardiac out put (CO)at a dose of 1000 ug/kg administered intravenously […]; type: functional, Canis lupus familiaris; outline: as §1
Canis familiaris [11] = experiment: Inotropic activity determined by evaluating the % change in contractile force (CF) of right ventricle at a dose of 1000 ug/kg administered intravenously […]; type: functional, Canis lupus familiaris, Heart right ventricle; outline: as §1
Canis familiaris [12] = experiment: Inotropic activity determined by evaluating the % change in Systolic Blood Pressure (SBP) at a dose of 300 ug/kg administered intravenously […]; type: functional, Canis lupus familiaris, Muscle tissue; outline: as §1
Canis familiaris [13] = organism: Canis familiaris; experiment: Positive inotropic in the isolated papillary muscle of the dog.; type: functional, Canis lupus familiaris
Outline: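 Right ventricular anterior papillary muscle with septum, from mongrel dogs (7–12 kg, pentobarbital 30 mg/kg iv). It was perfused at about 100 mmHg via the septal artery with blood from a heparinized donor dog and paced at 120/min (1 ms pulses, about 1.5× threshold). Isometric tension was recorded. Saline solutions were injected intra-arterially, with amrinone as reference. ED15 (15% rise in developed tension) was taken from log dose-response curves. Results are mean ± SEM (n = 7) or mean ± range (n = 2).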

Canis familiaris [14] = organism: Canis familiaris; experiment: Positive inotropic activity determined in the […](that produced 30% increase in dose- response curves [dP/dt(max)]); type: functional; settings: Canis lupus familiaris
Outline: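 In the anesthetized open-chest dog (mongrel, 7–15 kg, pentobarbital 30 mg/kg iv, ventilated on room air), compounds were given intravenously and LV dP/dtmax was recorded. The dose giving a 30% rise in dP/dtmax was read from the dose-response curves. Results are mean ± SEM (n = 3) or mean ± range (n = 2).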

Canis familiaris [15] = experiment: Inotropic activity determined by evaluating the % change in Heart Rate (HR) at a dose of 100 ug/kg administered intravenously […]; type: functional, Canis lupus familiaris; outline: as §1
Canis familiaris [16] = experiment: Inotropic activity determined by evaluating the % change in Cardiac out put (CO)at a dose of 100 ug/kg administered intravenously […]; type: functional, Canis lupus familiaris; outline: as §1
Canis familiaris [17] = experiment: Inotropic activity determined by evaluating the % change in Systolic Blood Pressure (SBP) at a dose of 1000 ug/kg administered intravenously […]; type: functional, Canis lupus familiaris, Muscle tissue; outline: as §1
Canis familiaris [18] = experiment: Inotropic activity determined by evaluating the maximum rate of rise in left ventricular pressure at a dose of 100 ug/kg administered intravenously […]; type: functional, Canis lupus familiaris, Muscle tissue; outline: as §1
Canis familiaris [19] = experiment: Inotropic activity determined by evaluating the % change in contractile force (CF) of right ventricle at a dose of 100 ug/kg administered intravenously […]; type: functional, Canis lupus familiaris, Heart right ventricle; outline: as §1
Canis familiaris [20] = experiment: Inotropic activity determined by evaluating the % change in Systolic Blood Pressure (SBP) at a dose of 100 ug/kg administered intravenously […]; type: functional, Canis lupus familiaris, Muscle tissue; outline: as §1
Canis familiaris [21] = experiment: Inotropic activity determined by evaluating the % change in Diastolic Blood Pressure (DBP) at a dose of 100 ug/kg administered intravenously […]; type: functional, Canis lupus familiaris; outline: as §1

## Cc1cc(O)nnc1-c1ccc(Nc2ccncc2)cc1.Cl
Canis familiaris [1]
  Change of DBP: -0.3%
Canis familiaris [2]
  Change of HR: -1.3%
Canis familiaris [3]
  dP/dt: -2.2%
Canis familiaris [4]
  Change of SBP: 1.9%
Canis familiaris [5]
  dP/dt: 6.2%
Canis familiaris [6]
  Change of DBP: 1.4%
Canis familiaris [7]
  Change of CO: 9.6%
Canis familiaris [8]
  Change of HR: 5.8%
Canis familiaris [9]
  Change of CF: -1.1%
Canis familiaris [10]
  Change of CO: 7.6%
Canis familiaris [11]
  Change of CF: 10.5%
Canis familiaris [12]
  Change of SBP: 0.5%
Canis familiaris [13]
  ED15: 165 µg
Canis familiaris [14]
  ED30: > 1 mg/kg

## Nc1cc(-c2ccncc2)c[nH]c1=O [INAMRINONE]
Canis familiaris [1]
  Change of DBP: -4.1%
Canis familiaris [2]
  Change of HR: 3.8%
Canis familiaris [3]
  dP/dt: 22.3%
Canis familiaris [15]
  Change of HR: 1.2%
Canis familiaris [16]
  Change of CO: 1.9%
Canis familiaris [5]
  dP/dt: 54.8%
Canis familiaris [17]
  Change of SBP: -5.5%
Canis familiaris [6]
  Change of DBP: -14.1%
Canis familiaris [7]
  Change of CO: 15.6%
Canis familiaris [18]
  dP/dt: 6.7%
Canis familiaris [8]
  Change of HR: 8.1%
Canis familiaris [9]
  Change of CF: 22.4%
Canis familiaris [10]
  Change of CO: 36.5%
Canis familiaris [19]
  Change of CF: 6.5%
Canis familiaris [11]
  Change of CF: 79.7%
Canis familiaris [12]
  Change of SBP: -2.7%
Canis familiaris [20]
  Change of SBP: -5%
Canis familiaris [21]
  Change of DBP: -4.7%
Canis familiaris [13]
  ED15: 200 µg
Canis familiaris [14]
  ED30: 0.472 mg/kg
